Source: PubChem BioAssay AID624466 (The Scripps Research Institute Molecular Screening Center, 2012)
Among all 360,000 compounds or so, about 5,400 (1.5%) were called active. The list comes from a sample in which actives are over-represented; it also holds similar structures and randomly drawn compounds. Unmarked numbers belong to inactive results.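 How the source made its calls: active means inhibition above a per-plate cutoff, the mean inhibition of test compounds on that plate plus 3 SD (cut at about 49% in these data); inactive means the rest.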

target: Trace amine-associated receptor 1 (Homo sapiens) (UniProt Q96RJ0); experiment: human TAAR1 antagonists, primary screen, Fluo-8 calcium fluorescence, CHO RD-HGA16 cells (AID 624466); conditions: CHO RD-HGA16 TAAR1, Fluo-8 calcium fluorescence, antagonist; at 3 µM; hits give high values;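 further: 0% = DMSO plus EC80 beta-PEA response and 100% = DMSO alone without agonist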
How it was run: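 Assay system: CHO-derived RD-HGA16 cells stably expressing human TAAR1 plus Gα16. Timing: 140 s kinetic read after compound, 140 s after agonist. Technique: kinetic Fluo-8 calcium fluorescence measurement. Measure: % inhibition of agonist calcium response.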

Chain of Trace amine-associated receptor 1 (Homo sapiens) (Q96RJ0 whole entry, looked up): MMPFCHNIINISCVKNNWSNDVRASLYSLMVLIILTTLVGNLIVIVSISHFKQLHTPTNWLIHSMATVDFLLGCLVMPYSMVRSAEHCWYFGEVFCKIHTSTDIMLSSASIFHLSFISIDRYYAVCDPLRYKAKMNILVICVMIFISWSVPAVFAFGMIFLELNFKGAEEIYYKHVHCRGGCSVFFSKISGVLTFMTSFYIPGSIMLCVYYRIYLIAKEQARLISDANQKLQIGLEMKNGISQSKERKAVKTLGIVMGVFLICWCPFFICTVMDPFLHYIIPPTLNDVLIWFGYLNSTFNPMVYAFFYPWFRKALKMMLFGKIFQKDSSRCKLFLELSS

Row | SMILES | inhibition
1 | CCOc1ccccc1C(=O)N1CCC[C@@H]1C(=O)N1CCC[C@H]1C(=O)NCc1ccccc1 | -5.66%
2 | O=C(NCCCn1ccnc1)c1cc2c(s1)CCCC2 | -26.6%
3 | Cc1ccc(-c2cc(=O)[nH]c(NCc3ccccc3)n2)cc1 | -9.41%
4 | CC(=O)C[C@@H]1OC[C@H](C)N1S(=O)(=O)c1ccc(C)cc1 | -22.5%
5 | O=C(c1cc(-c2ccc(Cl)s2)nc2ccccc12)N1CCOCC1 | 23.2%
6 | CCCCN(C(=O)c1cccc(N2C(=O)c3ccccc3C2=O)c1)c1c(N)n(CCCC)c(=O)[nH]c1=O | 5.52%
7 | O=C(c1ccc(O)cc1)c1ccc(C(=O)O)c(C(=O)O)c1 | 17.8%
8 | Cc1cc(S(=O)(=O)N2CCOCC2)ccc1OCC(=O)Nc1cccc(C(F)(F)F)c1 | 30.6%
9 | O=C(NC1CC1)C1=C[C@H](c2c[nH]c3ccccc23)C[C@H](OCc2ccc(CO)cc2)O1 | -9.17%
10 | Cn1cccc1C(=O)OCC(=O)c1ccc(Br)s1 | -0.72%
11 | CC1(C(=O)NCc2ccccc2)CN(S(C)(=O)=O)CC(=O)N1CC(F)(F)F (stereo not given) | -8.96%
12 | NS(=O)(=O)c1cccc(NC(=O)COC(=O)c2cc([N+](=O)[O-])ccc2N2CCCC2)c1 | 7.66%
13 | CCCOc1ccc(F)cc1-c1cc(C(=O)Nc2ccc(F)cc2)[nH]n1 | 15.5%
14 | O=C(Nc1ccc(S(=O)(=O)N2CCOCC2)cc1)C1CCN(S(=O)(=O)c2ccc(Cl)cc2)CC1 | 8.67%
15 | CCN(CC)c1ccc(/C=N/NC(=O)c2cnccn2)c(O)c1 | 48.9% (active)
16 | CN(C(=O)CN(CCO)CC(=O)N(C)C(C)(C)Cc1ccccc1)C(C)(C)Cc1ccccc1 | 86.5% (active)
17 | CCc1c(-c2ccc(F)cc2)ncn1Cc1cccc(-c2ccccc2)c1 | 34.5%
18 | Cc1c(NC(=O)c2cc(-c3ccc(Cl)s3)nc3ccccc23)c(=O)n(-c2ccccc2)n1C | 23.5%
19 | OC(CNCCc1ccc(Cl)cc1Cl)COc1ccccc1 (stereo not given) | 52.8% (active)
20 | CC(=O)N(C)c1ccc(NC(=O)Nc2cccc3ccccc23)cc1 | -1.56%
21 | O=C(C1=C[C@H](C2CC2)C[C@H](OCc2ccc(CO)cc2)O1)N1CCN(Cc2ccccc2)CC1 | 1.78%
22 | COc1ccc(N2CCN(C(=O)c3ccc(N4CCCCS4(=O)=O)cc3)CC2)cc1 | -21.9%
23 | O=[N+]([O-])c1ccc(N=NNc2ccc([N+](=O)[O-])cc2)cc1 | -6.71%
24 | CN1CCCc2nc(-c3ccccc3)ccc21 | -0.46%
25 | COC(=O)C1=C(C)N(Cc2ccc(F)cc2)C(=S)NC1c1cccc(Cl)c1 (stereo not given) | 64.3% (active)
26 | Cc1cc(=O)[nH]c2nnnn12 | -7.21%
27 | COc1ccc2[nH]c3c(c2c1)CCN1C(=O)C(CC(=O)NCCc2ccccn2)C[C@H](C(=O)N2CCOCC2)[C@@]31C (stereo not given in full) | 3.09%
28 | COc1cccc(Cn2cc(/C=N/NC(=O)c3cc(O)cc(O)c3)c3ccccc32)c1 | -11.8%

Row | SMILES | inhibition
29 | Nc1nonc1-n1nnc(C(=O)N/N=C/c2cc(Br)ccc2O)c1CSC1=NCCS1 | 18.1%
30 | CS(=O)(=O)c1ccc(-c2nnn(CC(=O)Nc3ccc4c(c3)OCCO4)n2)cc1 | 21%
31 | CCCCCc1c(-c2ccc(OC)c(OC)c2)ncn1CCc1ccccc1OC | 73.9% (active)
32 | O=C(CSc1nc2ccccc2c(=O)n1CCCO)N1CCc2ccccc21 | -4.55%
33 | COc1ccc(Cl)cc1NC(=O)CN(C)C(=O)c1ccc2n[nH]nc2c1 | -6.92%
34 | Brc1ccc(-c2csc(N/N=C/c3cccnc3)n2)cc1 | 15.8%
35 | CCc1ccc2c(c1)NC(=O)C2(C)Cc1ccc(OC(F)(F)F)cc1 (stereo not given) | 55.2% (active)
36 | CCCCNc1ccc(C(=O)Nc2cccc(C)n2)cc1[N+](=O)[O-] | 24.1%
37 | CCOc1ccc(NC(=O)CN(C)C(=O)c2c(C)noc2C)cc1OCC | -17.5%
38 | CCOc1ccc(NC(=O)N(CC(C)C)CC(C)C)cc1 | -6.6%
39 | O=C(NS(=O)(=O)c1cccs1)[C@H]1O[C@@H](n2ccc(=O)[nH]c2=O)[C@H](O)[C@@H]1O | -23.6%
40 | CCOc1ccc(OCc2ccc(C(=O)Nc3cccc(C)n3)o2)cc1 | 16.1%
41 | Cc1ccc(S(=O)(=O)CC(=O)NC(C)c2ccccc2)cc1 (stereo not given) | -14.5%
42 | NC(=O)C1CCN(C(=O)c2ccc3c(=O)n(Cc4cccc(Br)c4)c(=S)[nH]c3c2)CC1 | -0.46%
43 | O=C(CCS(=O)(=O)Cc1ccccc1)Nc1ccc2c(c1)OCCO2 | -13.2%
44 | Cc1ccccc1CN1CCC(C(=O)Nc2ccc(Oc3cccnc3)cc2)CC1 | -4.26%
45 | COc1ccccc1NS(=O)(=O)c1ccc(C(=O)N2CCN(c3ccccc3O)CC2)cc1 | 58.1% (active)
46 | CCC(=O)N1Cc2cc(C(=O)NCc3cccc(F)c3)nc(-c3cccc(C4=CCCC4)c3)c2[C@H]1CCO | -2.34%
47 | C[N+](C)(C)CCNC(=O)c1c[nH]c2ccccc12 | -17.1%
48 | COc1ccc(-c2ccc(CN3C(CC(C)C)C(=O)N(Cc4cn(CC5CCCCC5)nn4)CCS3(=O)=O)cc2)cn1 (stereo not given) | -9.27%
49 | O=C(Nc1ccc(CSc2ccccc2)cc1)c1ccc(CN2CCOCC2)cc1 | 29.6%
50 | O=C(COC(=O)COc1ccccc1F)Nc1cccc(S(=O)(=O)N2CCCCC2)c1 | -6.77%
51 | CC1(C)OC(=O)C2=C(C[C@@H](C3CC3)O[C@H]2CCc2cccc(Cl)c2)O1 | -4.58%
52 | C=CC[C@H](CC(=O)N(CCO)Cc1ccccc1)C(=O)N[C@@H](COC(=O)[C@@H](CC=C)Cc1ccc(F)cc1)Cc1ccccc1 | 61.4% (active)
53 | COc1ccc(-c2cc(C(=O)N(C)Cc3ccc(OC)c(OC)c3OC)c3ccccc3n2)cc1OC | 78.5% (active)
54 | Cc1ccc2cccc(OCCCOc3ccccc3CO)c2n1 | 49.6% (active)
55 | Cc1ccc(C2CC(c3cccc(NS(C)(=O)=O)c3)=NN2S(C)(=O)=O)cc1 (stereo not given) | 0.27%
